ChEMBL document CHEMBL1156595, “Studies on the antifungal properties of N-thiolated beta-lactams” (2008)

Columns and labels:
Format in all cases: functional
Nakaseomyces glabratus = assay: Antifungal activity against Candida glabrata ATCC 15126 assessed as growth inhibition zone at 50 ug after 24 hrs by Kirby-Bauer agar diffusion assay; settings: ATCC 15126, 24 h, read-out: IZ
Summary of the method: (§1)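 Disk diffusion on yeast nitrogen base agar, swabbed with a McFarland 0.5 suspension in saline. 6 mm cellulose disks carried 10 µL of a 5 mg/mL CH2Cl2 stock (50 ug per disk), air-dried, three disks per plate. Plates were sealed and incubated 24 h at 37°C. Cleared inhibition zones were measured and averaged over triplicates.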

Candida parapsilosis = assay: Antifungal activity against Candida parapsilosis ATCC 22019 assessed as growth inhibition zone at 50 ug after 24 hrs by Kirby-Bauer agar diffusion assay; settings: Lodderomyces parapsilosis, ATCC 22019, 24 h; read-out: IZ; summary of the method: as §1
Cyberlindnera jadinii = assay: Antifungal activity against Candida utilis ATCC 29950 assessed as growth inhibition zone at 50 ug after 24 by Kirby-Bauer agar diffusion assay; settings: Williopsis jadinii, read-out: IZ; summary of the method: as §1
Clavispora lusitaniae = assay: Antifungal activity against Candida lusitaniae ATCC 34449 assessed as growth inhibition zone at 50 ug after 24 by Kirby-Bauer agar diffusion assay; settings: read-out: IZ; summary of the method: as §1
Kluyveromyces marxianus = assay: Antifungal activity against Candida kefyr ATCC 20409 assessed as growth inhibition zone at 50 ug after 24 hrs by Kirby-Bauer agar diffusion assay; settings: ATCC 20409, 24 h, read-out: IZ; summary of the method: as §1
Candida albicans = assay: Antifungal activity against Candida albicans ATCC 2091 assessed as growth inhibition zone at 50 ug after 24 hrs by Kirby-Bauer agar diffusion assay; settings: ATCC 2091, 24 h, read-out: IZ; summary of the method: as §1
Pichia kudriavzevii = assay: Antifungal activity against Candida krusei ATCC 14243 assessed as growth inhibition zone at 50 ug after 24hrs by Kirby-Bauer agar diffusion assay; settings: ATCC 14243, 24 h, read-out: IZ; summary of the method: as §1
Candida tropicalis = assay: Antifungal activity against Candida tropicalis clinical isolate assessed as growth inhibition zone at 50 ug after 24 hrs by Kirby-Bauer agar diffusion assay; settings: read-out: IZ; summary of the method: as §1

SMILES | zone of inhibition at 50 µg/disc (Nakaseomyces glabratus) | zone of inhibition at 50 µg/disc (Candida parapsilosis) | zone of inhibition at 50 µg/disc (Cyberlindnera jadinii) | zone of inhibition at 50 µg/disc (Clavispora lusitaniae) | zone of inhibition at 50 µg/disc (Kluyveromyces marxianus) | zone of inhibition at 50 µg/disc (Candida albicans) | zone of inhibition at 50 µg/disc (Pichia kudriavzevii) | zone of inhibition at 50 µg/disc (Candida tropicalis)
CO[C@H]1C(=O)N(SC)[C@H]1c1ccccc1Br | 17 mm | 40 mm | 25 mm | 19 mm | 13 mm | 25 mm | 0 mm | 21 mm
CO[C@H]1C(=O)N(SC)[C@H]1c1cccc(I)c1 | 19 mm | 22 mm | 15 mm | 19 mm | 15 mm | 14 mm | 0 mm | 14 mm
CO[C@H]1C(=O)N(SC)[C@H]1c1cc(F)c(F)c(F)c1 | 18 mm | 34 mm | 29 mm | 25 mm | 17 mm | 25 mm | 0 mm | 19 mm
CO[C@H]1C(=O)N(SC)[C@H]1c1cc(F)c(F)cc1F | 14 mm | 22 mm | 14 mm | 14 mm | 16 mm | 25 mm | 0 mm | 20 mm
CO[C@H]1C(=O)N(SC)[C@H]1/C=C/c1ccccc1 | 16 mm | 13 mm | 19 mm | 14 mm | 14 mm | 27 mm | 0 mm | 14 mm
CSN1C(=O)[C@H](OC(C)=O)[C@@H]1/C=C/c1ccccc1 | 14 mm | 0 mm | 13 mm | 0 mm | 12 mm | 0 mm | 0 mm | 0 mm
CO[C@H]1C(=O)N(SC)[C@H]1c1ccc(Cl)cc1Cl | 32 mm | 31 mm | 21 mm | 22 mm | 28 mm | 27 mm | 0 mm | 23 mm
CCC(C)SN1C(=O)[C@H](OC)[C@@H]1c1ccccc1Cl (stereo partly drawn) | 0 mm | 0 mm | 0 mm | 0 mm | 0 mm | 16 mm | 0 mm | 13 mm
CO[C@H]1C(=O)N(SC)[C@H]1c1ccc(Cl)cc1 | 0 mm | 0 mm | 0 mm | 14 mm | 10 mm | 0 mm | 0 mm | 0 mm
CO[C@H]1C(=O)N(SC)[C@H]1c1ccc(Br)cc1 | 19 mm | 23 mm | 17 mm | 17 mm | 17 mm | 25 mm | 0 mm | 20 mm
CSN1C(=O)[C@H](Oc2ccccc2)[C@@H]1/C=C/c1ccccc1 | 9 mm | 0 mm | 0 mm | 0 mm | 0 mm | 0 mm | 0 mm | 0 mm
CO[C@H]1C(=O)N(SC)[C@H]1c1ccccc1F | 0 mm | 19 mm | 14 mm | 0 mm | 15 mm | 15 mm | 0 mm | 0 mm
CO[C@H]1C(=O)N(SC)[C@H]1c1cccc(F)c1 | 0 mm | 22 mm | 16 mm | 0 mm | 13 mm | 14 mm | 0 mm | 0 mm
CSN1C(=O)[C@H](Oc2ccccc2)[C@@H]1CCc1ccccc1 | 18 mm | 14 mm | 21 mm | 14 mm | 19 mm | 25 mm | 0 mm | 19 mm
CO[C@H]1C(=O)N(SC)[C@H]1c1ccccc1I | 20 mm | 22 mm | 15 mm | 17 mm | 15 mm | 16 mm | 0 mm | 15 mm
CSN1C(=O)[C@H](OC(C)=O)[C@@H]1CCc1ccccc1 | 15 mm | 0 mm | 0 mm | 0 mm | 13 mm | 0 mm | 0 mm | 0 mm
CSN1C(=O)[C@@H](OC(C)=O)[C@H]1c1ccccc1 | 0 mm | 0 mm | 16 mm | 10 mm | 0 mm | 14 mm | 0 mm | 11 mm
CO[C@H]1C(=O)N(SC)[C@H]1c1ccc(F)cc1 | 0 mm | 21 mm | – | 0 mm | – | 16 mm | 0 mm | 0 mm
CO[C@H]1C(=O)N(SC)[C@H]1c1cccc(Br)c1 | 17 mm | 18 mm | 14 mm | 15 mm | 14 mm | 20 mm | 0 mm | 18 mm
CSN1C(=O)[C@H](OC(C)=O)[C@@H]1c1ccccc1 | 0 mm | 0 mm | 16 mm | 15 mm | 9 mm | 14 mm | 0 mm | 15 mm
CO[C@H]1C(=O)N(SC)[C@H]1c1cc(F)cc(F)c1F | 11 mm | 22 mm | 16 mm | 17 mm | 15 mm | 18 mm | 0 mm | 24 mm
CO[C@H]1C(=O)N(SC)[C@H]1c1ccc(I)cc1 | 22 mm | 25 mm | 20 mm | 20 mm | 19 mm | 16 mm | 0 mm | 12 mm
CO[C@H]1C(=O)N(SC)[C@H]1c1cccc(Cl)c1 | 21 mm | 28 mm | 19 mm | 13 mm | 13 mm | 23 mm | 0 mm | 20 mm
CO[C@H]1C(=O)N(SC)[C@H]1CCc1ccccc1 | 20 mm | 14 mm | 28 mm | 15 mm | 24 mm | 34 mm | 0 mm | 17 mm
CO[C@H]1C(=O)N(SC)[C@H]1c1cc(Cl)cc(Cl)c1Cl | 31 mm | 26 mm | 19 mm | 23 mm | 30 mm | 23 mm | 0 mm | 22 mm
